# Source: PubChem BioAssay
# Activity calls are given as the source filed them.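 How the source made its calls, unless noted: active means visually confirmed hit in the image check and inhibition above 20%; inconclusive means visually confirmed hit but inhibition not above 20%; inactive means no visual hit in the image check.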
# Experiments:
# [1] = inhibitors of TNFa-induced NFkB p65 translocation, primary screen, imaging, HUVEC, MLSMR starter and 10KST1 sets (AID 438;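 active means inhibition above 20% together with a positive visual image hit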;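 further: compound added about 3h40 before a 20 min TNFalpha stimulation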;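 on inhibition: signal is the nuclear over cytoplasmic p65 intensity ratio per well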); details: HUVEC TNFa-induced p65 nuclear translocation; cell count: measured here: nuclei count (cytotoxicity indicator), at 2.08 µM; inhibition: at 2 µM, stronger effect = higher value, 0% TNFa-plus-vehicle, 100% no-TNFa wells
# [2] = reduction of polyQ htt aggregates in cells – imaging, exon1htt(103Q)mCFP cells, high-content imaging, primary screen (AID 483;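 active means visual image review flags a hit and inhibition of aggregation exceeds 20%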;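 further: compound exposure lasted 3 days before fixation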;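 on nuclei count: percent of the per-plate median nuclei count of sample wells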); details: exon1htt(103Q)mCFP cell line, aggregate imaging, at 2 µM; inhibition of aggregation: stronger effect = higher value; nuclei count: measured here: cell count, toxicity
# [3] = endothelial E-selectin expression blockers – imaging, HUVEC, immunofluorescence, MLSMR starter and 10KST1 sets, primary screen (AID 487); details: HUVEC TNFalpha-induced E-selectin immunofluorescence imaging, at 2 µM; inhibition: stronger effect = higher value; nuclei count: measured here: cell number, toxicity;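 on inhibition: signal is fraction of cell area covered by stained E-selectin grains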;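 on nuclei count: 100% = median nuclei count of all wells on the same plate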
# [4] = molecular target: Voltage-gated potassium channel subunit beta-2 (Rattus norvegicus) (UniProt P62483); test: inhibitors of rat Kvbeta2 reductase activity – biochemical, NADPH fluorescence, primary screen (AID 622;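 active means fluorescence slope higher than the sample average by over 3 SD, cut at about -0.22 in these data, passing the limit was not always enough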;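 further: slope of raw intensity against log time taken from 70 to 1610 s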); details: recombinant KvBeta, 4-cyanobenzaldehyde reduction, at 10 µM, stronger effect = higher value
# [5] = molecular target: Voltage-gated potassium channel subunit beta-2 (Rattus norvegicus) (UniProt P62483); test: enhancers of rat Kvbeta2 NADPH turnover – biochemical, NADPH fluorescence, primary screen (AID 623;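 active means NADPH fluorescence slope more negative than the mean of all samples by about 3 SD, 99.7% confidence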;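 further: fluorescence intensity change per second fitted from 20 to 320 s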); details: Recombinant KvBeta, NADPH fluorescence decrease slope, 10 min; at 10 µM; stronger effect = lower value
# [6] = molecular target: Muscarinic acetylcholine receptor M4 (Homo sapiens) (UniProt P08173); test: M4-linked GIRK flux change, two-sided – cell-based, HEK293 M4/GIRK, thallium flux, BTC-AM, M4 allosteric agonist project, primary screen (AID 625;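 active means fluorescence slope after compound addition differing from the mean of all tested samples at 99.7% confidence, mostly higher but some lower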;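 further: thallium influx through GIRK channels coupled to M4 in HEK293 cells with BTC-AM dye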); details: at 10 µM, actives lie on both sides
# Summary of the method: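 assay system = HEK293 cells with M4 receptor and GIRK channels | medium = pH 7.3 thallium assay buffer | doses = 10 µM final, single point | timing = cells overnight at 37 °C, BTC-AM loading 1 h, reads 2 min total | signal = BTC-AM fluorescence, 1 Hz kinetic reads | read-out = post-addition slope, 15–24 s, of baseline-normalized fluorescence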
# [7] = blockers of RIG-like receptor reporter activation – cell-based, Sendai virus stimulus, luciferase, 10K MLSCN set, TLR/RLR signaling modifier project, primary screen (AID 602276;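 active means inhibition at or above 50% at 10 µM; inactive means inhibition below 50%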;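 further: firefly luciferase from ISG56 promoter only with Renilla not read in this screen; 0% = Sendai virus plus DMSO and 100% = medium plus DMSO without virus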); details: HEK293 RL24 IRF3 luciferase reporter, at 10 µM, stronger effect = higher value
# [8] = TLR3 IRF3 reporter activation blockers – cell-based, poly I:C stimulus, luciferase, 10K MLSCN set, primary screen (AID 602277;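 active means inhibition of the reporter signal at or above 50%; inactive means inhibition below 50%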); details: HEK293-TLR3 RL24 IRF3 luciferase reporter, at 10 µM, stronger effect = higher value
# Chain of Voltage-gated potassium channel subunit beta-2 (Rattus norvegicus) (P62483 whole entry, looked up): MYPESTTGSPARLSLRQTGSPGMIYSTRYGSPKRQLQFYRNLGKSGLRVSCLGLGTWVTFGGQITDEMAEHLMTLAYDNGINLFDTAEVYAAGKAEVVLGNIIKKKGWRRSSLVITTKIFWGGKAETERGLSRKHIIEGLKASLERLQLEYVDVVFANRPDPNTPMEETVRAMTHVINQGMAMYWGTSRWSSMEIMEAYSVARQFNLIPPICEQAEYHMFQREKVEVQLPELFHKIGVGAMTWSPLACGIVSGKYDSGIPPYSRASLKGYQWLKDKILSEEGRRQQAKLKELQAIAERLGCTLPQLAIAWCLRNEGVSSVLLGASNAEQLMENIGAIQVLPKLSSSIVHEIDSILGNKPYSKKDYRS
# Chain of Muscarinic acetylcholine receptor M4 (Homo sapiens) (P08173 whole entry, looked up): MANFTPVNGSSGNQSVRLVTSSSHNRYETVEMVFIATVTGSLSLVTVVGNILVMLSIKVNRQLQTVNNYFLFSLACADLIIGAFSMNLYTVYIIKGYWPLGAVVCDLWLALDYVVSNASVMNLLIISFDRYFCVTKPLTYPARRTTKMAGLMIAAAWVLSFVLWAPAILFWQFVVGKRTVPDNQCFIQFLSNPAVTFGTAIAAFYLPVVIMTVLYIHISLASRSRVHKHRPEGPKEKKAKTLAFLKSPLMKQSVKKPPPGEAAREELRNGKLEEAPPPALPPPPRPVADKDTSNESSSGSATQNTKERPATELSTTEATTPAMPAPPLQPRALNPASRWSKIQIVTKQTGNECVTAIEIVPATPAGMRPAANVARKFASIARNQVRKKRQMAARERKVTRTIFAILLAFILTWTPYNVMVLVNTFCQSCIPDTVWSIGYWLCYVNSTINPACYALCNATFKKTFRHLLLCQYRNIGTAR
Structure (SMILES),cell count [1],inhibition [1],inhibition of aggregation [2],nuclei count [2] [%],inhibition [3],nuclei count [3] [%],fluorescence slope [4],NADPH fluorescence slope [5],fluorescence slope [6],inhibition [7],inhibition [8]
CCCn1cc(SCC(=O)NCc2ccco2)c2ccccc21,679,-25.2% (inactive),-35.4% (inactive),124,20% (inactive),100,-0.521 (inactive),9.7e-06 (inactive),0.00408 (inactive),13% (inactive),5.85% (inactive)
Cc1cc(C(=O)N2CCN(C(c3ccccc3)c3ccccc3)CC2)no1,303,-17.6% (inactive),32.7% (inactive),73.4,-17.5% (inactive),84.1,-0.433 (inactive),-5.3e-05 (inactive),0.00719 (inactive),14.8% (inactive),12.2% (inactive)
COC(=O)c1cc(NC(=O)C2COc3ccccc3O2)cc(C(=O)OC)c1 (stereo not drawn),462,6.8% (inactive),16.1% (inactive),101,-15.6% (inactive),107,-0.517 (inactive),-3e-05 (inactive),0.00524 (inactive),11.6% (inactive),-7.02% (inactive)
CC1Cc2cc(/C(O)=C3/C(=O)C(=O)N(CCN4CCOCC4)C3c3cccc(O)c3)ccc2O1 (stereo not drawn),576,-2.7% (inactive),-17.8% (inactive),105,-18.4% (inactive),94.9,-0.573 (inactive),-8.9e-05 (inactive),0.00539 (inactive),-19.1% (inactive),-6.57% (inactive)
Cc1cccc(N2CCN(C(=O)c3cc4c(=O)[nH]c5ccccc5c4n3C)CC2)c1C,228,5.8% (inactive),5.3% (inactive),85.4,-26.1% (inactive),106,-0.529 (inactive),-2.8e-05 (inactive),0.00424 (inactive),9.93% (inactive),-17.5% (inactive)
CCc1nnc(NC(=O)c2cccc(C(=O)Nc3nnc(CC)s3)n2)s1,700,-23.3% (inactive),13.6% (inactive),120,-18.7% (inactive),107,-0.398 (inactive),-3.4e-05 (inactive),0.00556 (inactive),-5.37% (inactive),-13.7% (inactive)
COCCOC(=O)C1=C(C)Nc2ncnn2C1c1ccc(F)cc1 (stereo not drawn),743,-0.4% (inactive),24.6% (inactive),71.5,12.9% (inactive),124,-0.369 (inactive),-0.000107 (inactive),0.00592 (inactive),6.2% (inactive),19.4% (inactive)
CCOC(=O)c1c(NC(=O)OC)sc(C(=O)N(C)C)c1C,321,-5.4% (inactive),1.3% (inactive),103,1.1% (inactive),115,-0.312 (inactive),-4.5e-05 (inactive),0.00682 (inactive),7.2% (inactive),14.6% (inactive)
COC(=O)Cn1c2c(c3cc(C)ccc31)CCCC2,640,-9.9% (inactive),23.1% (inactive),91.1,-28.6% (inactive),111,-0.523 (inactive),-0.000167 (inactive),0.00431 (inactive),18.4% (inactive),21.6% (inactive)
COc1cccc(C2C(C#N)=C(N)OC3=C2C(=O)CCC3)c1OC(=O)c1ccco1 (stereo not drawn),384,4.7% (inactive),-12.3% (inactive),103,52.8% (inactive),88.3,-0.513 (inactive),-3.8e-05 (inactive),0.00509 (inactive),12.4% (inactive),10.4% (inactive)
Cn1ccnc1C(O)c1ccco1 (stereo not drawn),722,3.3% (inactive),-15.7% (inactive),97.2,-146% (inactive),129,-0.422 (inactive),2.5e-05 (inactive),0.00477 (inactive),15.2% (inactive),13.2% (inactive)
O=C(CCCn1c(=S)[nH]c2ccccc2c1=O)N1CCCCC1,452,-6.2% (inactive),6.5% (inactive),123,1.4% (inactive),106,-0.451 (inactive),2.5e-05 (inactive),0.00588 (inactive),-0.408% (inactive),6.14% (inactive)
CCOC(=O)CSc1nc2cc(C(=O)NCc3ccco3)ccc2c(=O)n1-c1ccc(F)cc1,329,7.7% (inactive),-7.1% (inactive),104,7.7% (inactive),92.9,-0.481 (inactive),0.000117 (inactive),0.00969 (inactive),-7.4% (inactive),-0.0676% (inactive)
c1csc(-c2nc3nc4ccccc4nc3n2Cc2ccc3c(c2)OCO3)c1,837,1.7% (inactive),-18.6% (inactive),114,-9.5% (inactive),108,-0.405 (inactive),-4.1e-05 (inactive),0.00582 (inactive),-28.9% (inactive),-79.4% (inactive)
Cc1cccc(N2CCN(S(=O)(=O)c3ccc4c(c3)CCC(=O)N4)CC2C)c1 (stereo not drawn),322,4.7% (inactive),8.5% (inactive),123,-29.6% (inactive),126,-0.453 (inactive),-0.00034 (inactive),0.00513 (inactive),10.8% (inactive),19.1% (inactive)
Cc1n[nH]c(C)c1S(=O)(=O)N1CCN(c2ccccn2)CC1,407,-8.5% (inactive),12.4% (inactive),76,-43.6% (inactive),108,-0.485 (inactive),5e-05 (inactive),0.00681 (inactive),-0.889% (inactive),2.25% (inactive)
COc1ccccc1-n1c(C)nnc1SCC(N)=O,382,6.2% (inactive),7.3% (inactive),100,-49.7% (inactive),103,-0.521 (inactive),-1.4e-05 (inactive),0.00439 (inactive),17.4% (inactive),22.3% (inactive)
Oc1ccc(-c2onc(C(F)(F)F)c2-c2cscn2)c(O)c1,363,-0.5% (inactive),-7% (inactive),92.7,-85.6% (inactive),116,-0.573 (inactive),-5.1e-05 (inactive),0.00657 (inactive),14.9% (inactive),-12.3% (inactive)
Cn1c(=O)cc(SCC(=O)NCC2CCCO2)c2ccc(Cl)cc21 (stereo not drawn),467,-11.6% (inactive),3.4% (inactive),107,26.9% (inactive),93.8,-0.549 (inactive),-3.4e-05 (inactive),0.00522 (inactive),10.3% (inactive),9.81% (inactive)
Cc1cc(C)c2c(N)c(C(=O)N3CCN(c4ncccn4)CC3)sc2n1,663,-9.1% (inactive),5.1% (inactive),69.4,-10.2% (inactive),101,-0.559 (inactive),-1.8e-05 (inactive),0.00421 (inactive),-3.01% (inactive),-25.1% (inactive)
CC(C)(C)SCCNC(=O)COc1ccccc1,368,-2.3% (inactive),16.8% (inactive),91.5,-16.9% (inactive),110,-0.32 (inactive),-4.6e-05 (inactive),0.00624 (inactive),1.01% (inactive),-18% (inactive)
Cc1cc2ncn(N)c2cc1C,711,-25.9% (inactive),-20.7% (inactive),108,-53.3% (inactive),118,-0.224 (inactive),-1e-05 (inactive),0.00519 (inactive),17.6% (inactive),15.1% (inactive)
CC(C(=O)NC1CCCCCC1)N(c1ccccc1)S(C)(=O)=O (stereo not drawn),370,1.9% (inactive),4.5% (inactive),108,-7.4% (inactive),97,-0.548 (inactive),-0.000126 (inactive),0.00352 (inactive),15.7% (inactive),3.26% (inactive)
CC(=O)c1c(C)nc(C)nc1NC(=O)Cc1ccccc1,234,-4.4% (inactive),37.5% (inactive),79.9,2.9% (inactive),84.4,-0.566 (inactive),-4.2e-05 (inactive),0.00735 (inactive),12.7% (inactive),20.5% (inactive)
COc1cccc(Oc2ccc(N)cc2)c1,716,-0.6% (inactive),20.3% (inactive),102,-54.1% (inactive),97.5,-0.44 (inactive),-0.000235 (active),0.00432 (inactive),-0.294% (inactive),-6.53% (inactive)
CN(C)S(=O)(=O)c1ccc(C(=O)N2CCC(c3nc4ccccc4o3)CC2)cc1,468,8.2% (inactive),-9.7% (inactive),103,40.1% (inactive),95,-0.427 (inactive),-9.6e-05 (inactive),0.00556 (inactive),10.5% (inactive),12.2% (inactive)
O=c1c2ccccc2sn1-c1ccc(S(=O)(=O)N2CCCCC2)cc1,539,-20.9% (inactive),-8.4% (inactive),115,53.4% (inactive),83.7,-0.271 (inactive),-1.7e-05 (inactive),0.00829 (inactive),3.69% (inactive),7.09% (inactive)
Cc1ccc2cc(CN(CC(C)C)C(=O)C3CCCO3)c(=O)[nH]c2c1 (stereo not drawn),510,6.3% (inactive),12% (inactive),90,-62.4% (inactive),147,-0.565 (inactive),6.7e-05 (inactive),0.00521 (inactive),3.89% (inactive),26.4% (inactive)
